An excerpt weighted towards active compounds, which were near 12% of everything screened.
Cl transport mod = modulates chloride dependent transport by human KCC2 | Q9H2X9 | KCC2 cells, thallium flux FluoZin-2 fluorescence | B-score of Tl+ flux slope (higher = more flux/activation; lower = inhibition) at 10 µM | 190,000 tested, 2.2% active | AID 1456;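 active means thallium flux slope and its plate-corrected score both differing from the plate sample mean at a set confidence after two filtering rounds, in either direction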;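 further: slope of fluorescence scaled to starting intensity during 10 to 20 s after thallium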
WT yeast gro inh = growth inhibition of WT yeast, mitochondrial fusion screen | AID 1362 | inhibition, % at 10 µM | 190,000 tested, 2.1% active | mitochondrial fusion phenotypic screen, WT strain; in the data active means inhibition above about 58%; tested in S. cerevisiae
Diaphorase act = diaphorase activation or chemical reduction counter-screen; 190,000 tested, 0.005% active; Diaphorase/resazurin coupled assay, resorufin fluorescence, 16 min; hits give high values; 1 = vehicle wells, 0 = NADH-free wells; activation factor at 20 µM;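 active means diaphorase activity raised at least twofold by the compound at 20 µM; inactive means activation factor below 2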
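Material: Purified diaphorase enzyme from Clostridium kluyveri | Buffer or medium: 50 mM HEPES pH 7.4 with 4.542 mM MgCl2, 0.005% Tween 20 | Times: 16 min enzyme reaction, ambient temperature | Signal: Red resorufin fluorescence at 544/590 nm excitation/emission | Measure: Increased resorufin signal from activators or reducing compounds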
L major viab = inhibitors of Leishmania major promastigote growth. AID 1063. 200,000 tested, 9% active. inhibition, % at 10 µM. Leishmania major promastigotes, resazurin fluorescence viability; in the data active means inhibition above about 50%;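 further: promastigotes grown with compound for 44 hours at 28 °C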
ROMK primary = modulators of human ROMK potassium channel; Tet-inducible ROMK, thallium flux fluorescence; actives lie on both sides; P48048; 130,000 tested, 2% active; B-score at 10 µM;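 active means signal ratio slope over the read window, or its plate-corrected B-score, at least 3 SD from the plate mean, either direction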;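 further: B-score of the F/F0 ratio slope over 7 to 12 s after thallium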
Diaph inh CS = diaphorase inhibition or chemical oxidation counter-screen | diaphorase resazurin-to-resorufin fluorescence, NADH, 16 min; bacterial (C. kluyveri) enzyme, not human | inhibition, % at 20 µM | 190,000 tested, 0.69% active | AID 1217;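 active means primary screen inhibition at 20 µM above a set limit, cut at about 50% in these data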;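 further: plate controls were DMSO with full reaction for no effect and wells lacking NADH for full effect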
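Assay system – diaphorase enzyme from Clostridium kluyveri · Amount – diaphorase 0.14 U/mL (working solution) · Times – reaction incubation of 16 min at room temperature · Controls – No-NADH positive control and DMSO neutral control · Signal – resorufin fluorescence 544/590 nm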
* hit, by the source's call; i = inactive; / = not tested or not shown.

SMILES | Cl transport mod | WT yeast gro inh | Diaphorase act | L major viab | ROMK primary | Diaph inh CS
COc1ccc(C(=O)COC(=O)C(CCSC)NS(=O)(=O)c2ccc(Cl)cc2)cc1 (stereo not given) | -0.83 | 18 | 0.8 | 1 | -1.4 | 24
CCNC(=O)c1ccc(C23CC4CC(CC(C4)C2)C3)o1 | -0.4 | 5 | 1 | 89* | 0.26 | 4
O=c1cc2c(nn1Cc1cccc(Cl)c1)-c1ccccc1CC2 | / | 81* | 0.8 | 8 | -0.63 | 20
CC1CN(S(=O)(=O)c2cccc(C(=O)Nc3ccc4c(c3)CCC4)c2)CC(C)O1 (stereo not given) | 1 | 22 | 0.8 | 85* | -0.67 | 24
COc1ccc(C(=O)Nc2n[nH]c(-c3ccncc3)n2)cc1 | 1 | 5 | 1 | 1 | -0.58 | 3
COCCNC(=O)C(c1ccccc1F)N(C(=O)C(=O)NC1CCCC1)C1CCCCC1 (stereo not given) | 0.68 | -14 | 0.8 | 0 | -1.3 | 15
COC(=O)c1ccc(SCC(=O)NC2CCCCC2)c([N+](=O)[O-])c1 | -0.11 | -16 | 0.9 | -3 | 0.056 | 6
COc1ccc(-c2cc(C(=O)N/N=C/c3sccc3C)c3ccccc3n2)c(OC)c1 | 0.56 | 20 | 1.1 | 79* | -1.6 | -14
Cc1cc(SCC(=O)OCC(=O)NCC2CCCO2)c(C)cc1Br (stereo not given) | -0.62 | 3 | 0.9 | -8 | 0.057 | 7
Cc1cc(C)c(OCC(=O)Nc2ccc3c(c2)OCO3)cc1C | 0.1 | 3 | 1 | 80* | / | -1
O=C(COC(=O)c1ccc(OC(F)F)cc1)NCCCN1CCCC1=O | 0.26 | / | / | / | / | /
COc1ccc(NS(=O)(=O)c2ccc(OC)c(NC(=O)CCC3CCCCC3)c2)cc1 | -0.27 | -16 | 0.9 | 1 | 0.85 | 12
Cc1sc(NC(=O)C2CCCCC2C(=O)O)c(C(N)=O)c1-c1ccc(C(C)(C)C)cc1 (stereo not given) | / | -9 | 0.9 | -7 | / | 14
COc1cc(NC(=S)N2CCN(C(c3ccccc3)c3ccccc3)CC2)cc(OC)c1 | -0.076 | 2 | 0.8 | 4 | / | 20
CC(C)c1cc(C(=O)N2CCCC(CCC(=O)NCc3ccccc3F)C2)n(C)n1 (stereo not given) | -0.96 | -18 | 1 | 3 | 0.012 | 4
COC(=O)c1ccccc1NC(=O)CNc1cc(Cl)ccc1N1CCOCC1 | -1.3 | 64* | 1 | 80* | / | 3
CCOC(=O)C1=C(C)NC(=S)N(C(C)=O)C1c1ccc(Cl)cc1 (stereo not given) | / | -7 | 0.7 | 0 | -0.81 | 26
CC(=O)Nc1c(C(=O)N2CCN(c3ccccn3)CC2)cnn1-c1ccc(C)cc1 | 1.4 | -11 | 0.9 | -6 | 0.059 | 11
Cc1cccc(NC(=O)C2C(c3ccccc3)C2(Cl)Cl)c1 (stereo not given) | -0.15 | 64* | 0.7 | 29 | 0.86 | 25
CC(C)N(CCNCC(O)COc1ccc(C(C)(C)c2ccccc2)cc1)C(C)C (stereo not given) | 0.29 | 56 | 1.1 | 94* | -0.89 | -8
O=C1CCCC2=C1C(c1ccccc1)C1C(=O)c3ccccc3C1=N2 (stereo not given) | -0.61 | 10 | 0.8 | 62* | 0.78 | 20
Cc1ccc(C)c2[nH]c(=O)c(C(c3nnnn3CCc3ccccc3)N3CCOCC3)cc12 (stereo not given) | -1.2 | -5 | 0.8 | 100* | -0.15 | 15
CCOC(=O)c1c(NC(=O)CSc2nnc(-c3ccccc3C)n2C)sc(C(C)=O)c1C | -1.9 | -14 | 0.7 | 73* | -2.2 | 32
OC(CNCCc1ccc(Cl)cc1)COc1ccc2ccccc2c1 (stereo not given) | 0.5 | 97 | 1.1 | 83* | -2.1 | -7
O=C(CC(NC(=O)c1ccccc1Cl)c1ccccc1)Nc1ccc2c(c1)OCO2 (stereo not given) | -0.15 | 18 | 0.9 | 100* | -0.93 | 9
SMILES | Cl transport mod | WT yeast gro inh | Diaphorase act | L major viab | ROMK primary | Diaph inh CS
CCOC(=O)c1c(NC(=O)C2COc3ccccc3O2)sc(C(C)=O)c1C (stereo not given) | 0.92 | 3 | 0.9 | 4 | / | 12
CN(C)S(=O)(=O)c1cccc(NC(=S)NCCCn2ccnc2)c1 | -0.5 | -3 | 1 | -5 | -0.28 | 0
CC(=O)Nc1nc(-c2ccc3c(c2)CCN3S(C)(=O)=O)cs1 | / | -3 | 1 | -1 | 0.017 | 2
Cc1ccc(NC(=O)N/C=C/c2ccc(Cl)cc2)cc1 | -0.018 | -9 | 1 | 8 | -1 | -4
CN(C(=O)COC(=O)c1cc([N+](=O)[O-])ccc1Sc1ccccc1)C1CCS(=O)(=O)C1 (stereo not given) | -2.5 | -15 | 0.8 | 100* | -0.34 | 19
O=C(COC(=O)c1ccccc1C(=O)c1ccc(Cl)c([N+](=O)[O-])c1)NC1CC1 | -0.58 | -11 | 0.9 | 9 | -0.42 | 9
Cc1ccc(C(c2nnnn2C2CCCC2)N2CCN3CCCC3C2)cc1 (stereo not given) | 0.12 | 14 | 0.9 | 87* | / | 5
Cc1ccccc1OCCNC(=O)/C=C/c1ccccc1 | -1.2 | 5 | 0.9 | 16 | 0.29 | 8
COc1ccc(NC(=O)NCCCN2CCCC2=O)cc1 | 0.31 | 5 | 1 | -7 | / | -3
COc1c(Cl)cc(Br)c(OC)c1C(=O)NC(=O)Nc1nc(C)cc(C)n1 | -0.85 | / | / | / | / | /
CC(C)n1c(=S)[nH]c2ccccc2c1=O | 37* | 43 | 1 | 3 | / | 1
CCCC(=O)Nc1cccc(-c2cn3cccnc3n2)c1 | -0.37 | 2 | 0.9 | 91* | 0.99 | 8
COc1ccccc1NS(=O)(=O)c1cc(NC(=O)CCC2CCCC2)ccc1N1CCOCC1 | -0.59 | 2 | 0.9 | 99* | 0.43 | 12
CC1CC(C)(C)NC(=S)N1CCCC(=O)Nc1ccc2c(c1)OCCO2 (stereo not given) | 1.1 | 4 | 0.9 | -5 | -0.015 | 12
COc1ccccc1NC(=O)COC(=O)Cc1c[nH]c2ccccc12 | -2.5 | 14 | 0.8 | 7 | -0.17 | 20
COc1cc(OC)c2c(c1)C(=O)c1cc(OC)cc(OC)c1C2=O | -0.19 | 87* | 0.9 | -3 | / | 8
CCCCOc1ccc(C2C3CN(C(=O)OCC)CC=C3C(C#N)=C(N)C2(C#N)C#N)cc1OC (stereo not given) | 0.79 | 62* | 0.7 | 47 | -0.66 | 35
Cc1cc(NC(=O)Cn2cc([N+](=O)[O-])cn2)no1 | 0.33 | -15 | 1 | -3 | 0.32 | 0
Cc1ccc(Cn2c(=O)n(CCC(=O)NCc3ccc4c(c3)OCO4)c(=O)c3ccccc32)cc1 | -1.2 | 11 | 1 | 0 | / | 0
CCOC(=O)c1ccc(NC2=CC(=O)C(=O)c3ccccc32)cc1 | 0.47 | 1 | 0.7 | 100* | / | 32
O=P(O)(c1ccc(Cl)cc1)c1ccc(Cl)cc1 | 0.079 | -6 | 0.9 | -2 | 0.48 | 11
CCOc1ccccc1NC(=O)CCNC(=O)c1ccc(Cl)cc1 | 0.66 | -8 | 0.8 | 11 | 0.37 | 20
O=C(CCN1CCOCC1)c1ccc2c(c1)OCCO2 | 0.22 | -1 | 0.9 | 100* | 0.17 | 8
CC(Oc1ccccc1Cl)C(=O)N1CCOCC1 (stereo not given) | 0.59 | -12 | 0.9 | -1 | / | 8
COc1ccc(/C=C/C(=O)NC(=S)NNC(=O)Cc2cccs2)cc1OC | -1.3 | 6 | 0.6 | 99* | 1.5 | 35
CCCCn1nnnc1SCC(=O)Nc1ccc(F)cc1 | -0.29 | 0 | 0.8 | -2 | / | 22

Source: PubChem BioAssay (several laboratories)
